Test results published in BindingDB's records for doi:10.1021/jm9910324 (University of Camerino, 1999).
Structures can show the parent of a compound that is named as a salt.

Experiments:
[1] = target: T1, Alpha-1B adrenergic receptor (Homo sapiens, UniProt P35368); experiment: The binding affinity was evaluated on cloned human alpha-1B adrenergic receptor expressed in chinese hamster ovary(CHO) cells by using [3H]prazosin as radioligand.
T1 sequence (P35368 whole entry): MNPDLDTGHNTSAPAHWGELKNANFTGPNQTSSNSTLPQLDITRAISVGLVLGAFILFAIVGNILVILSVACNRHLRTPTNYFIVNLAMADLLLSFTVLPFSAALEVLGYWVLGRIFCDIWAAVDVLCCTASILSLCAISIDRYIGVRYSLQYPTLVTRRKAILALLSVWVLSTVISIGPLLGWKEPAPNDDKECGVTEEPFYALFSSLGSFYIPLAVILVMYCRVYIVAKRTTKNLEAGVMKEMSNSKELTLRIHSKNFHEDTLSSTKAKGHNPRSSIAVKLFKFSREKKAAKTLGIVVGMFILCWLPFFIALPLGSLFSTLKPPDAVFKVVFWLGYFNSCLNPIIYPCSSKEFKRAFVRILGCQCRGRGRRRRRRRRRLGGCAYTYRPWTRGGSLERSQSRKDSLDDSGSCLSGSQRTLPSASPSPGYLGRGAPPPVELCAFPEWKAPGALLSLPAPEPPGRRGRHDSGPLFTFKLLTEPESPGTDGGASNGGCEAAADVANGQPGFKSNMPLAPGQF
Summary of the method: (§1)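 Membranes (30 μg protein) from CHO cells stably expressing each human α1 subtype, in 50 mM Tris-HCl pH 7.4. Incubated with 0.1–0.4 nM [3H]prazosin for 30 min at 25 °C, competitor 1 pM–10 μM. Nonspecific binding with 10 μM phentolamine. Ki by Cheng-Prusoff. 2–3 experiments in triplicate.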

[2] = target: T2, Alpha-2A adrenergic receptor [16-465]/Alpha-2B adrenergic receptor/Alpha-2C adrenergic receptor (Rattus norvegicus, UniProt P19328+P22086+P22909); experiment: The binding affinity was evaluated on alpha-2 adrenergic receptor expressed in rat cortex by using [3H]rauwolscine as radioligand.
T2 construct: 16-465
T2 sequence (P22909 whole entry): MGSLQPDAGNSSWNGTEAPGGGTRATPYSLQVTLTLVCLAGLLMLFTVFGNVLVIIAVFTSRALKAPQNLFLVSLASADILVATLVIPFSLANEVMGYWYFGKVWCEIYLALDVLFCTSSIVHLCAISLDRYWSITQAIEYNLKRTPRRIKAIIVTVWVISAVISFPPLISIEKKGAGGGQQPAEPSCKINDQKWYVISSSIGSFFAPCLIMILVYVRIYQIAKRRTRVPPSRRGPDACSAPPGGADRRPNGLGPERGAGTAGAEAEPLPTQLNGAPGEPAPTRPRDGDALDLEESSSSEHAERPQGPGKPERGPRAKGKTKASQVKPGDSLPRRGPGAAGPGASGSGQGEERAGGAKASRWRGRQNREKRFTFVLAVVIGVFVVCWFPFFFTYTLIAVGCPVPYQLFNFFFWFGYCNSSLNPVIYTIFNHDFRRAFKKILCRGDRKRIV
T2 sequence (P22086 whole entry): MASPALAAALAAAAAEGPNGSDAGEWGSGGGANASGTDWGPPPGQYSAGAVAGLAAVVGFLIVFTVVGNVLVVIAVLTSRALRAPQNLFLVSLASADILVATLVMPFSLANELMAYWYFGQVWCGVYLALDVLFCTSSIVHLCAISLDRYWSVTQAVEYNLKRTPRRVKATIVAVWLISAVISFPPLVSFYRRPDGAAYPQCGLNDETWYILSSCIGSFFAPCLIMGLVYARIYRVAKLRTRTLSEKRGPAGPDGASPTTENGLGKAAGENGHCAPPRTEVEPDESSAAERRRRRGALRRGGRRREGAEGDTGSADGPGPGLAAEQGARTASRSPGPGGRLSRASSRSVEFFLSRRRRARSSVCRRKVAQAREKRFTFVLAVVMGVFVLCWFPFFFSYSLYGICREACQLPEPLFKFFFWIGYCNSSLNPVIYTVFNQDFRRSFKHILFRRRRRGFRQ
T2 sequence (P19328 whole entry): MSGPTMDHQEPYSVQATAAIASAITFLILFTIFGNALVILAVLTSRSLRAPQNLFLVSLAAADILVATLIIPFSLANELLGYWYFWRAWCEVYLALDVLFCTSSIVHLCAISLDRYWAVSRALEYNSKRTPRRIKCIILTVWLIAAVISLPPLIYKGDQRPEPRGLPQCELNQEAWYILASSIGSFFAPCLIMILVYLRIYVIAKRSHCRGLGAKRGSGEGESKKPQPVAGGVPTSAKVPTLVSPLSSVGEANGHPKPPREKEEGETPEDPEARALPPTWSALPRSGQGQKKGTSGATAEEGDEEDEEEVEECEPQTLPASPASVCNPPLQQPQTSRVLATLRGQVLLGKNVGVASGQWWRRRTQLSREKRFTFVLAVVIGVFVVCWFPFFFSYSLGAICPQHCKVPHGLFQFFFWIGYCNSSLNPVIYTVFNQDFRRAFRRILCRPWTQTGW
Summary of the method: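 Male Sprague-Dawley rat cerebral cortex membranes, washed in Tris-HCl pH 7.4 and held in buffer with 10 μM pargiline and 0.1% ascorbic acid. Incubated 30 min at 25 °C with 0.5-1.5 nM [3H]rauwolscine; nonspecific binding with 10 μM phentolamine. Filtration, scintillation counting. Ki from Cheng-Prusoff; 2-3 experiments in triplicate.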

[3] = target: 5-hydroxytryptamine receptor 2A (Rattus norvegicus, UniProt P14842); experiment: The binding affinity was evaluated on 5-hydroxytryptamine 2A receptor expressed in rat cortex by using [3H]ketanserin as radioligand.
5-hydroxytryptamine receptor 2A, sequence (P14842 whole entry): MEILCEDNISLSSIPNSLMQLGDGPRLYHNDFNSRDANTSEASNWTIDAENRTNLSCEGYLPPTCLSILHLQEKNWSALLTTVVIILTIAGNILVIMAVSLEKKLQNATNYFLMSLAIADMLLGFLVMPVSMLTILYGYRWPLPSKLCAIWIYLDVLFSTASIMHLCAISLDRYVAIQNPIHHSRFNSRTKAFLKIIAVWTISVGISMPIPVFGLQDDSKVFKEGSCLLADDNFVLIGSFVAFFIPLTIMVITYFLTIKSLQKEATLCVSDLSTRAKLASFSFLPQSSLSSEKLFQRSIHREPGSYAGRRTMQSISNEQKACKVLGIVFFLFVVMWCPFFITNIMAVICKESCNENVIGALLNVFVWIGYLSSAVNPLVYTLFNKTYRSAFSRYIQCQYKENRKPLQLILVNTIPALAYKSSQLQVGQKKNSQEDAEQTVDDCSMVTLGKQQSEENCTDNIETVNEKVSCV
Summary of the method: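 Rat cerebral cortex membranes in Tris-HCl pH 7.4 with 10 μM pargyline and 0.1% ascorbic acid. Incubated 20 min at 37 °C with 0.7–1.3 nM [3H]ketanserin. Nonspecific binding with 2 μM ketanserin. Filtration and scintillation counting. Ki by Cheng-Prusoff. 2–3 experiments in triplicate.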

D(2) dopamine receptor = D(2) dopamine receptor (Rattus norvegicus, UniProt P61169); experiment: The binding affinity was evaluated on Dopamine receptor D2 expressed in rat striatum by using [3H]spiperone as radioligand
D(2) dopamine receptor, sequence (P61169 whole entry): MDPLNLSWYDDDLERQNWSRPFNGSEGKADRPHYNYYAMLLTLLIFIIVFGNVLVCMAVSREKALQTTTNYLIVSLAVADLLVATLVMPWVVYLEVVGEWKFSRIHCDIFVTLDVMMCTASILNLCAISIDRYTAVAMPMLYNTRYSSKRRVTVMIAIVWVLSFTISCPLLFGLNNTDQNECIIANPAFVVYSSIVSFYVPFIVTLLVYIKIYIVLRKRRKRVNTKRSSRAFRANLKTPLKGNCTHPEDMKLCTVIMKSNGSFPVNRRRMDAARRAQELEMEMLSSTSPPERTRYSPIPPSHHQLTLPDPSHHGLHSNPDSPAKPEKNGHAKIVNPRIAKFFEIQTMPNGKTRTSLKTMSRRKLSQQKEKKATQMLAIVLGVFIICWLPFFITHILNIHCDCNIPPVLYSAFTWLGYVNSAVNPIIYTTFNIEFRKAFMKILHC
Summary of the method: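 Rat striatum membranes in Tris-HCl with 10 μM pargyline, 0.1% ascorbic acid, 120 mM NaCl, 5 mM KCl, 2 mM CaCl2, 1 mM MgCl2. Incubated 15 min at 37 °C with 0.2–0.6 nM [3H]spiperone. Nonspecific binding with 1 μM (+)-butaclamol. Ki by Cheng-Prusoff. 2–3 experiments in triplicate.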

[4] = target: T1, Alpha-1B adrenergic receptor; experiment: The binding affinity was evaluated on cloned human Alpha-1B adrenergic receptor expressed in chinese hamster ovary(CHO) cells by using [3H]prazosin as radioligand.; summary of the method: as §1
[5] = target: T3, 5-hydroxytryptamine receptor 1A (Homo sapiens, UniProt P08908); experiment: The binding affinity was evaluated on cloned human 5-hydroxytryptamine 1A receptor expressed in HeLa cells by using DPAT as radioligand.
T3 sequence (P08908 whole entry): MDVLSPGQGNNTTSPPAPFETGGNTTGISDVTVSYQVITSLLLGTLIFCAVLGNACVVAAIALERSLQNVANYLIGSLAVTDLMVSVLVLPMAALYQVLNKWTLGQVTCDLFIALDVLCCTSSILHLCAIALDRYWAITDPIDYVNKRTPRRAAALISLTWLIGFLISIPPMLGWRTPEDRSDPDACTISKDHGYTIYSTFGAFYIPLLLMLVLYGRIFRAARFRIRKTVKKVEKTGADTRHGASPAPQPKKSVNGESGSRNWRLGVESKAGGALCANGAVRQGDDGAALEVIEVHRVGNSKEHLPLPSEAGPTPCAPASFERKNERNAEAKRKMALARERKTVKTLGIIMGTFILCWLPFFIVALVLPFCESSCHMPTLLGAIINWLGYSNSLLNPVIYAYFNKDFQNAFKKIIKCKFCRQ
Summary of the method: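 Membranes from HeLa cells stably expressing human 5-HT1A, in 50 mM Tris-HCl pH 7.4, 2.5 mM MgCl2, 10 μM pargyline. Nonspecific binding with 10 μM 5-HT. Filtration. Ki by Cheng-Prusoff. 2–3 experiments in triplicate.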

[6] = target: T4, Alpha-1D adrenergic receptor (Homo sapiens, UniProt P25100); experiment: The binding affinity was evaluated on cloned human Alpha-1D adrenergic receptor expressed in chinese hamster ovary(CHO) cells by using [3H]-prazosin as radioligand.; summary of the method: as §1
T4 sequence (P25100 whole entry): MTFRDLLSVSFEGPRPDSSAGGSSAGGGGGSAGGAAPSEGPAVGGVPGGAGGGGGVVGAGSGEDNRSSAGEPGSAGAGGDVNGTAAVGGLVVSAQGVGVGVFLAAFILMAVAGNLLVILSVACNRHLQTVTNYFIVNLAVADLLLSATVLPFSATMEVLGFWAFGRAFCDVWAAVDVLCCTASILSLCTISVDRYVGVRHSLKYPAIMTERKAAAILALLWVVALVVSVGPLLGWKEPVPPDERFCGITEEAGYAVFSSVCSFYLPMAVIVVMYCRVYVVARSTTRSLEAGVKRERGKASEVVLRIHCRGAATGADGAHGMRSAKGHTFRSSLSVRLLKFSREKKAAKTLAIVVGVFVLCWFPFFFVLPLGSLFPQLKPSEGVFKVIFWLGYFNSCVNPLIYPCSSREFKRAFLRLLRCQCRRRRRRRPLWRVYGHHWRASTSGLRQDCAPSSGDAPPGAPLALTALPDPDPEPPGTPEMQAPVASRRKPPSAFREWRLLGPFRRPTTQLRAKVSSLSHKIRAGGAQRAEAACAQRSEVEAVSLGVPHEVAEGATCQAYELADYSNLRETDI

[7] = target: T5, Alpha-1A adrenergic receptor (Homo sapiens, UniProt P35348); experiment: The binding affinity was evaluated on cloned human Alpha-1A adrenergic receptor expressed in chinese hamster ovary(CHO) cells by using [3H]prazosin as radioligand.; summary of the method: as §1
T5 sequence (P35348 whole entry): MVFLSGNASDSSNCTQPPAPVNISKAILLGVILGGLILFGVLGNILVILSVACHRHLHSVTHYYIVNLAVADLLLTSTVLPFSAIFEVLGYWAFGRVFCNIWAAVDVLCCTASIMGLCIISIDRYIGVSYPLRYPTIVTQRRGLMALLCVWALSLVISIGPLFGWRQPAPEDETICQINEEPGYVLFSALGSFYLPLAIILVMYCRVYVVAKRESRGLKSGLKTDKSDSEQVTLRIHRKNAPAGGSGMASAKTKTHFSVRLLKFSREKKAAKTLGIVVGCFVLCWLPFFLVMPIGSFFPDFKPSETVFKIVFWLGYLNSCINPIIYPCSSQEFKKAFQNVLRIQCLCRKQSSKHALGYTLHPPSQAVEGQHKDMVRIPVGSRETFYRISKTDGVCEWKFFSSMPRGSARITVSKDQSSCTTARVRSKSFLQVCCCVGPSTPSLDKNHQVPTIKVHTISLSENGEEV

[8] = target: T5, Alpha-1A adrenergic receptor; experiment: The binding affinity was evaluated on cloned human alpha-1A adrenergic receptor expressed in chinese hamster ovary(CHO) cells by using [3H]prazosin as radioligand.; summary of the method: as §1
[9] = target: T4, Alpha-1D adrenergic receptor; experiment: The binding affinity was evaluated on cloned human alpha-1D adrenergic receptor expressed in chinese hamster ovary(CHO) cells by using [3H]prazosin as radioligand.; summary of the method: as §1
[10] = target: T2, Alpha-2A adrenergic receptor [16-465]/Alpha-2B adrenergic receptor/Alpha-2C adrenergic receptor; experiment: The binding affinity was evaluated on Alpha-2 adrenergic receptor expressed in rat cortex by using [3H]rauwolscine as radioligand.
Summary of the method: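 Male Sprague-Dawley rat cerebral cortex membranes, washed in Tris-HCl pH 7.4 and resuspended with 10 μM pargyline and 0.1% ascorbic acid. Incubated 30 min at 25 °C with 0.5–1.5 nM [3H]rauwolscine. Nonspecific binding with 10 μM phentolamine. Filtration on PEI-treated filters. Ki by Cheng-Prusoff. 2–3 experiments in triplicate.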

Row | SMILES | pKi [1] | pKi [2] | pKi [3] | pKi (D(2) dopamine receptor) | pKi [4] | pKi [5] | pKi [6] | pKi [7] | pKi [8] | pKi [9] | pKi [10]
1 | CCCN(CCC)C1CCc2cccc(O)c2C1 (stereo not given) | < 6 | 6.08 | < 6 | < 6 |  |  |  |  |  |  | 
2 | COc1cccc(OC)c1OCCNCCOc1ccccc1OCc1ccccc1 |  |  |  |  | 9.27 | 7.93 | 10.2 | 9.33 |  |  | 
3 | COc1cccc(OC)c1OCCNCC1C(=O)c2ccccc2SC1c1ccccc1 (stereo not given) |  |  |  |  | < 6 | 7.36 |  |  | 7.42 | 6.37 | 
4 | COc1cccc(OC)c1OCCNCC1Oc2ccccc2CC1c1ccccc1 (stereo not given) | 6.51 |  | < 6 | < 6 | 6.58 | 6.84 | 7.28 | 8.49 | 6.78 | 6.86 | < 6
5 | COc1cccc(OC)c1OCCNCC1C(=O)c2ccccc2CC1c1ccccc1 (stereo not given) | 6.11 | 6.45 | 6.63 | < 6 |  | 6.83 |  |  | 8.06 | 6.88 | 
6 | COc1cccc(OC)c1OCCNCC1=Cc2ccccc2OC1c1ccccc1 (stereo not given) |  |  |  |  | 6.84 | 8.08 | 6.95 | 7.14 |  |  | 
7 | COc1cccc(OC)c1OCCNCC1C(=O)c2ccccc2OC1c1ccccc1 (stereo not given) | 6.84 | < 6 | 6.2 | < 6 |  | 6.73 |  |  | 9.22 | 7.93 | 
8 | COc1cccc(OC)c1OCCNCC1COc2ccccc2O1 (stereo not given) [WB-4101 hydrochloride] |  | 7.83 | 6 | 6.91 |  | 8.68 |  |  | 9.37 |  | 
